Assay results as given in paper PMC3446773 (Cancer research, 2009).

Legend:
[1] = system: MDA-MB-231 orthotopic breast tumor xenograft; experiment: Orthotopic breast cancer xenograft in nude mice; type: in vivo, nu/nu mice; details: for Blood vessel density in tumor (CD31 staining): 10 mg/kg i.p. alone, four doses; for Tumor size relative to controls: 10 mg/kg i.p., twice per week for 2 wk, starting 2 wk after cell transplantation; for Tumor volume relative to control group: 3 mg/kg i.p., P < 0.01, 1b vs 1a not different (P = 0.16)
Method in brief: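 Female nu/nu mice, 4–6 wk, anesthetized with ketamine/xylazine i.p. Trypsinized MDA-MB-231 cells in cross-linkable ECM (5 × 10^7 cells/mL) were injected into the fourth mammary fat pad (200 µL; 100 µL in 3 mg/kg study). From 2 wk after implant, i.p. twice weekly for 2 wk; six mice/group; saline control. Arms: test compound 10 mg/kg, Taxol 10 mg/kg, Taxol week 1 then compound week 2; diastereomers 3 mg/kg. Volume = width² × length/2.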

human LPA1 = human LPA1 (Homo sapiens, UniProt Q92633); experiment: Ca2+ mobilization assay, LPA1 expressed in RH7777 cells; type: cell-based; details: for Ki: read-out: LPA1 Ki; for IC50: read-out: LPA1 antagonist IC50
human LPA1, sequence (Q92633 whole entry): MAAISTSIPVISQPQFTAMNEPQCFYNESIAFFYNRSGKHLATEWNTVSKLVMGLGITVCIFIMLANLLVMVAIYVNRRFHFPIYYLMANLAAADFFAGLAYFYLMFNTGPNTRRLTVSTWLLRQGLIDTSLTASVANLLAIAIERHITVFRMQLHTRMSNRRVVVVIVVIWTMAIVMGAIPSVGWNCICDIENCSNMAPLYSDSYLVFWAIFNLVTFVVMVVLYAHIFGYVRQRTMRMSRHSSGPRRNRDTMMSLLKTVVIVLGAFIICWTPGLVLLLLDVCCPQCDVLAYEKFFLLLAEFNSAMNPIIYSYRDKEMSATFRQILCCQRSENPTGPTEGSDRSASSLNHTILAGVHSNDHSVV
Method in brief: (§1)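 Intracellular Ca2+ mobilization measured in RH7777 cells expressing the human receptor (LPA1, LPA2, LPA3 or LPA5); parental line intrinsically unresponsive to LPA. Both activation and inhibition of LPA responses tested. Quadruplicate tests; EC50, IC50 and Ki derived by sigmoid curve fitting.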

human LPA2 = human LPA2 (Homo sapiens, UniProt Q9HBW0); experiment: Ca2+ mobilization assay, LPA2 expressed in RH7777 cells; type: cell-based; details: for Ki: read-out: LPA2 Ki; for IC50: read-out: LPA2 antagonist IC50
human LPA2, sequence (Q9HBW0 whole entry): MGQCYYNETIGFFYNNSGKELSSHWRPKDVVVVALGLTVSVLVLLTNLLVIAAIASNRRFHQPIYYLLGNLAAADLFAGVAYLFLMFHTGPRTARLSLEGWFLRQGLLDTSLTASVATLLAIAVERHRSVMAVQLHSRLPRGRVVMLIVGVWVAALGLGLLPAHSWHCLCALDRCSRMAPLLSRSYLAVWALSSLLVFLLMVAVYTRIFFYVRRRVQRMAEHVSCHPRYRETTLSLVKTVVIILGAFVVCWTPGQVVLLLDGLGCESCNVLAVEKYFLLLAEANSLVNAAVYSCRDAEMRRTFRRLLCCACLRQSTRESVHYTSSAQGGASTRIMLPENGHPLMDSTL
Method in brief: as §1

human LPA3 = target: T1, human LPA3 (Homo sapiens, UniProt Q9UBY5); experiment: Ca2+ mobilization assay, LPA3 expressed in RH7777 cells; type: cell-based; details: for LPA3 ligand type / Ki / IC50: Ca2+ mobilization, RH7777 cells; for Ki: read-out: LPA3 Ki; for IC50: read-out: LPA3 antagonist IC50
T1 sequence (Q9UBY5 1-353): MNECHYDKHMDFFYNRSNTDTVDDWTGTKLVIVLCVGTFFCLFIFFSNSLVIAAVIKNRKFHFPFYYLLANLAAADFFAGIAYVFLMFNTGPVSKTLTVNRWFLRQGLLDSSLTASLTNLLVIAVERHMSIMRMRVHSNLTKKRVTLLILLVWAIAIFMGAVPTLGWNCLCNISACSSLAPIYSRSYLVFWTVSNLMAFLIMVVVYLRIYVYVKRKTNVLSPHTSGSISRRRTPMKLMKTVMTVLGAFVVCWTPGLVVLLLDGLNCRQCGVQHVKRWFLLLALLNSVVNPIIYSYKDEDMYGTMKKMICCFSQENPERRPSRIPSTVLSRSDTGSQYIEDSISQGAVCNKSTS
Method in brief: as §1

human LPA4 = human LPA4 (Homo sapiens, UniProt Q99677); experiment: Ca2+ mobilization assay, LPA4 expressed in CHO cells; type: cell-based; details: for LPA4 ligand type: Ca2+ mobilization, CHO cells; for LPA4 inhibition: at 30 μmol/L (400 nmol/L LPA)
human LPA4, sequence (Q99677 whole entry): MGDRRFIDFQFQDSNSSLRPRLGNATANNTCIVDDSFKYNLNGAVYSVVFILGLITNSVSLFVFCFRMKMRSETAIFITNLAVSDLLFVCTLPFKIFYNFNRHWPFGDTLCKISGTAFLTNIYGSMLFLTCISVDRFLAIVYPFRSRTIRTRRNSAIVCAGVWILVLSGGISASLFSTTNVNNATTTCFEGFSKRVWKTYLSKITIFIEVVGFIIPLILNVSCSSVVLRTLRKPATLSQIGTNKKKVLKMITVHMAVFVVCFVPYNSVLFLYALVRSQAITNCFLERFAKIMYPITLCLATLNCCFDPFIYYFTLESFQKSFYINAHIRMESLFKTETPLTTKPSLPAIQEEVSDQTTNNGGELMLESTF

human LPA5 = human LPA5 (Homo sapiens, UniProt Q9H1C0); experiment: Ca2+ mobilization assay, LPA5 expressed in RH7777 cells; type: cell-based; details: for LPA5 ligand type: transiently transfected; for LPA5 E max: at 10 μmol/L
human LPA5, sequence (Q9H1C0 whole entry): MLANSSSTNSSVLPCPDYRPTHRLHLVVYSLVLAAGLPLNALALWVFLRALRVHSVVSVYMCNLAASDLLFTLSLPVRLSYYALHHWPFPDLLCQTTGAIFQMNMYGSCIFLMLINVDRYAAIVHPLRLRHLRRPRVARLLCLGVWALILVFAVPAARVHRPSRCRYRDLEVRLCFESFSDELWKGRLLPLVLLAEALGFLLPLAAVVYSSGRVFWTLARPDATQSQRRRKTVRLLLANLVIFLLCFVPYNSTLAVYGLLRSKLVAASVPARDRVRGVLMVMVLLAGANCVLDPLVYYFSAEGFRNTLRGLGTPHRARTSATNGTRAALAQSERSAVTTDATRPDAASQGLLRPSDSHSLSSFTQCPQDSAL
Method in brief: as §1

[2] = target: T2, recombinant hemagglutinin-tagged ATX (ATX-HA) (Homo sapiens, UniProt Q13822); experiment: ATX assay, hydrolysis of fluorogenic substrate FS-3; type: biochemical; details: for ATX inhibition: 10 μmol/L, FS-3 substrate 1 μmol/L, 2 h, 37°C; for IC50: read-out: ATX inhibition IC50, FS-3 substrate, 0.01 to 10 μmol/L
Method in brief: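 Mixed with FS-3 (final 1 µmol/L) and test compound (0.01–10 µmol/L) in assay buffer with BSA. Fluorescence read at ex 485/em 538 nm over 2 h, 37°C. The 0–120 min difference was normalized to vehicle; triplicate wells, % inhibition; Student's t test.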

MDA-MB-231 cells [3] = experiment: Scratch wound assay; type: cell-based, human; details: for Effect on MDA-MB-231 cell migration: 10 and 40 μmol/L, 24 h
MDA-MB-231 cells [4] = experiment: In vitro invasion assay through Matrigel-coated transwell membranes; type: cell-based, human; details: P < 0.05
[5] = target: T2, recombinant hemagglutinin-tagged ATX (ATX-HA); details: at 10 μmol/L; previously observed; cited from earlier work
[6] = Ca2+ mobilization, RH7777 cells

SMILES	Blood vessel density in tumor (CD31 staining) [1]	Tumor size relative to controls [1]	LPA1 ligand type (human LPA1)	Ki (human LPA1) [nM]	IC50 (human LPA1) [nM]	LPA2 ligand type (human LPA2)	Ki (human LPA2) [nM]	IC50 (human LPA2) [nM]	LPA3 ligand type (human LPA3)	Ki (human LPA3) [nM]	IC50 (human LPA3) [nM]	LPA4 ligand type (human LPA4)	LPA4 inhibition (human LPA4) [%]	LPA5 ligand type (human LPA5; [6])	ATX inhibition [2]	IC50 [2] [nM]	Effect on MDA-MB-231 cell migration (MDA-MB-231 cells [3])	Inhibition of MDA-MB-231 invasion (MDA-MB-231 cells [4])	Tumor volume relative to control group [1]	LPA5 E max (human LPA5) [%]	other results
CC(=O)O[C@H]1C(=O)[C@@]2(C)[C@H]([C@H](OC(=O)c3ccccc3)[C@]3(O)C[C@H](OC(=O)[C@H](O)[C@@H](NC(=O)c4ccccc4)c4ccccc4)C(C)=C1C3(C)C)[C@]1(OC(C)=O)CO[C@@H]1C[C@@H]2O [Taxol, reference compound]	statistically different from the control	reduction of tumor size relative to controls																			
CCCCCCCCCCCCCCCC(=O)OC[C@@H](O)C[C@H](Br)P(=O)(O)O [1b]			Antagonist	752	2080	Antagonist	241	275	Antagonist	623	2090	Antagonist	33.1	Antagonist	99.4 ± 2.7 % Inhibition (10 μmol/L)	22	inhibited the MDA-MB-231 cell migration	~ 52%	significantly decreased the tumor volume		Ki (human LPA5; read-out: LPA5 Ki, Ca2+ mobilization, RH7777 cells): 376 nM; IC50 (human LPA5; read-out: LPA5 antagonist IC50, Ca2+ mobilization, RH7777 cells): 977 nM; Decrease of MDA-MB-231 cell migration vs untreated control (MDA-MB-231 cells [3]; 40 μmol/L, P < 0.05): 57%
CCCCCCCCCCCCCCCC(=O)OCC(O)CC(Br)P(=O)(O)O (stereo not drawn) [compound 1, palmitoyl α-bromomethylenephosphonate]	significantly lower blood vessel density	reduction of tumor size relative to controls	Antagonist	805	4520	Antagonist	245	468	Antagonist			Antagonist	13.9	Partial agonist	102 ± 2.7% inhibition (10 μmol/L)					54	LPA3 inhibition (human LPA3; at 30 μmol/L (200 nmol/L LPA)): 71.3%; EC50 (human LPA5; read-out: LPA5 agonist EC50, Ca2+ mobilization, NS = non-saturated): 1280 nM; Effect of mixed diastereomers on cell migration (MDA-MB-231 cells [3]; data not shown): intermediate inhibition of cell migration; Blood vessel density in tumor (CD31 staining), sequential treatment ([1]; Taxol (10 mg/kg, two doses) then BrP-LPA 1 (10 mg/kg, two doses), i.p.): statistically different from the control; Tumor size relative to controls, sequential treatment ([1]; two injections of Taxol (10 mg/kg) week 1, then two injections of BrP-LPA 1 (10 mg/kg) week 2, i.p.): reduction of tumor size relative to controls; ATX activity inhibited [5]: over 98%
CCCCCCCCCCCCCCCC(=O)OC[C@@H](O)C[C@@H](Br)P(=O)(O)O [1a]			Antagonist	273	648	Antagonist	250	288	Antagonist	1830	4440	Antagonist	35.1	Partial agonist	98.1 ± 2.3% inhibition (10 μmol/L)	165	inhibited the MDA-MB-231 cell migration	~ 52%	significantly decreased the tumor volume	64	
